A selection: hits, their analogues and other compounds. The true share with any hit is near 1.4%.
H9c2 protect: protects H9c2 cardiomyocytes from peroxide injury | H2O2 injury protection, ATPLite, 2 h | protection from H2O2 cell death, % at 20 µM | actives 0.63% (n = 360,000) | AID 588492;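 active = compounds giving at least 50% protection of heart cells from peroxide-induced death in the single-dose screen, raw or plate-pattern-corrected value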;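 also: 0% = DMSO wells with peroxide and 100% = DMSO wells without peroxide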
H9c2 TAG inh: reduces triacylglycerol accumulation in H9c2 cells. Nile Red lipid (TAG) fluorescence; cells loaded with 200 µM oleic acid. inhibition, % at 12.5 µM. actives 0.66% (n = 230,000);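 active = pattern-corrected inhibition of lipid staining of at least 50% with the nuclear-stain viability signal not falling by more than 50%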;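 also: 0% = DMSO wells and 100% = triacsin C control wells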
DAGLB inh: blocks human DAGLB lipase activity | actives 0.059% (n = 340,000) | inhibition, % at 5.17 µM | Q8NCG7 | AID 504411 | HEK293T DAGLB membrane lysate, EnzChek fluorogenic substrate; in the data active = inhibition above about 34%;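 also: 0% = enzyme with vehicle and 100% = wells lacking enzyme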
MT1-MMP act inh: MT1-MMP (human) activation inhibition. HT1080 RFP-PRO-GFP cells, GFP/RFP ratio fluorescence, overnight; percent of plate control window, DMSO zero. GFP/RFP ratio change, % at 20 µM. actives 0.061% (n = 360,000). AID 651647;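 active = GFP/RFP ratio change of at least 30% with cell ATP level not reduced by more than half and red fluorescence within 50% of control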
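Test system: HT1080 cells expressing an RFP-PRO-GFP fluorescent reporter construct / Compound dosing: single-point 20 µM compound, 1% DMSO / Schedule: cells overnight before dosing, compound overnight, 37 °C, 5% CO2 / Evaluation: GFP/RFP fluorescence ratio / Control set: DMSO and RFP-L50D-GFP cell wells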
DDE Tn6 FP inh: disrupts Tn6 cyclic peptide binding to fibrin D-Dimer-E complex | inhibition, % at 8.3 µM | actives 0.21% (n = 370,000) | P02675 | Fibrin DD(E) TRITC-Tn6 fluorescence polarization displacement;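 active = inhibition above a per-campaign cutoff: mean of compounds within control limits plus 3 SD, cut at about 15% in these data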;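 also: 0% = median of all compound wells on the plate and 100% = blocking peptide control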
Target sequence (P02675 whole entry, looked up): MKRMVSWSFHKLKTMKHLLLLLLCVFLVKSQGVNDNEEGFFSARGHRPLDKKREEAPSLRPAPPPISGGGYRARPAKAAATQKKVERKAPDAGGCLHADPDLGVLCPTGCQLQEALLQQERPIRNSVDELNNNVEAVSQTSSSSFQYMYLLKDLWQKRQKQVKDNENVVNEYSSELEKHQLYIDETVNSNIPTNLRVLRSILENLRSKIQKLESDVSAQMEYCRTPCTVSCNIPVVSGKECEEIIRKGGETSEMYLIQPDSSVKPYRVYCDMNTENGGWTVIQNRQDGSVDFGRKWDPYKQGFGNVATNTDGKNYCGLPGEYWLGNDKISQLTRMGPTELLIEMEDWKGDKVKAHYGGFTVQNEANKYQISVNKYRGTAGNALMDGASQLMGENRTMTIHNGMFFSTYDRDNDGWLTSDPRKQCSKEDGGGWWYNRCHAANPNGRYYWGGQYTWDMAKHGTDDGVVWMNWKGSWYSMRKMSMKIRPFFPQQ
DDE Tn7 FP inh: inhibitors of Tn7 peptide binding to human fibrin DD(E); FP displacement of FITC-Tn7 peptide from fibrin DD(E); 0% = median of compound wells per plate; inhibition, % at 8.3 µM; actives 0.13% (n = 370,000); AID 720508;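 active = inhibition above the mean of compounds falling within the control limits plus 3 SD of them, cut at about 14% in these data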;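 also: 0% = plate median of compound wells and 100% = 10 µM Aha-Tn7 peptide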
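Assay system: Fibrin-DD(E) protein isolated from polymerized human fibrin clots; read-out basis: percent inhibition; medium: Tris/NaCl/CaCl2 buffer, pH 7.8; signal: FP measurement; incubation: 10 min plus 3 h, room temperature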
Numbers without * were called inactive; . = not tested or not shown; ! = not confirmed by another sample.

SMILES | H9c2 protect | H9c2 TAG inh | DAGLB inh | MT1-MMP act inh | DDE Tn6 FP inh | DDE Tn7 FP inh
CCOC(=O)CC1C(=O)NCCN1c1nc2ccc(C)cn2c(=O)c1/C=C1\SC(=S)N(CC(C)C)C1=O (centres undefined) | 2.5 | -56.4 | -57.8 | -35.2 | . | .
COc1cccc2cc(-c3ccnc(N)n3)oc12 | -4.9 | 14.5 | -0.2 | 1.1 | 7.4 | 4.4
COc1ccc(C=CC(=O)c2ccc3cc(OC)c(OC)cc3c2)cc1OC | 52.7* | 17.1 | 1.3 | 0.3 | -15.2 | -7.1
CC(=O)NC(Cc1cc(C)ccc1C)C(=O)N1CCN(C(=O)Nc2ccc(C(C)=O)cc2)CC1 (centres undefined) | 6.6 | . | 2.8 | 1.1 | 8.1 | 14.6*
Cn1c(Cc2cccs2)nnc1SCC(=O)N1CCCc2ccccc21 | 5.4 | -7.6 | -1.6 | -1.4 | -1.4 | 5.0
CN1CCN(C(=O)/C=C/c2cn(-c3ccccc3)nc2-c2ccc3c(c2)OCCO3)CC1 | 33.2 | 9.1 | -0.2 | -5.0 | -0.5 | -5.7
O=C(/C=C\c1cn(-c2ccccc2)nc1-c1ccc2c(c1)OCCO2)N1CCOCC1 | 60.2* | 18.8 | -2.5 | . | -4.5 | -0.1
O=C(CSc1nnc(Cc2cccs2)n1CCc1ccccc1)N1CCCc2ccccc21 | 66.7* | . | -2.7 | -3.8 | -2.2 | 9.2
COCCOC(=O)N/C=C\c1nc2ccccc2c(=O)[nH]1 | 65.4* | . | -1.2 | 0.1 | -5.2 | 4.9
O=C(CSc1nnc(-c2ccncc2)n1-c1ccccc1)Nc1ccc2c(c1)OCCO2 | . | . | . | . | -2.5 | -3.7
CCN(CC)c1ccc(N=Cc2ccc([N+](=O)[O-])o2)cc1 | -13.5 | 51.8* | 10.7 | 5.6 | -9.8 | -2.0
CCOc1nc(-c2ccc(Cl)cc2Cl)ccc1C#N | -10.5 | -13.2 | -10.5 | -4.5 | -3.9 | 7.0
CCOCCN1CCN(c2c(CC)c(C)nc3cc(-c4cc(OC)cc(OC)c4)nn23)CC1 | 73.3* | . | -11.6 | 3.6 | -2.8 | -4.0
O=C1CCCC(c2ccccc2)N1 (centres undefined) | -0.5 | . | -2.2 | -0.9 | 2.3 | 3.5
CC(=NNC(=S)N1CC2CCC(CC2)C1)c1cccc(C)n1 | 8.4 | 53.2* | 0.2 | 0.9 | 3.8 | -3.7
CCCN1CCCc2ccccc21 | -19.0 | . | 0.9 | 2.6 | -4.2 | -0.9
C[C@H]1CN(c2ccc(N3CCNC[C@@H]3C)cc2C#N)CCN1Cc1ccccc1 | . | . | . | . | -5.1 | 0.3
CN1C(=O)CSc2ccc(NC(=O)N3CCN(c4ccccn4)CC3)cc21 | 57.3* | . | -1.2 | 17.6 | -4.5 | -1.6
CC(=O)N1CCN(c2ccccc2NC(=O)c2ccc(-c3cccc([N+](=O)[O-])c3)o2)CC1 | 79.2* | 17.7 | 1.2 | 0.1 | 8.3 | 3.4
Cc1csc2nc(COC(=O)c3ccc(Cl)c([N+](=O)[O-])c3)cc(=O)n12 | 81.5* | -16.2 | -1.0 | -7.8 | 2.0 | 1.8
O=C(NC1CCCCC1)C(c1ccc2ncccc2c1)N(Cc1ccc2c(c1)OCO2)C(=O)c1ccc2c(c1)OCCO2 (centres undefined) | 4.3 | . | 1.9 | -3.6 | 7.5 | -2.4
COc1cc(/C=C/c2ccc3cccc(O)c3n2)cc(Br)c1OC | 80.4* | . | -2.8 | 0.7 | 0.7 | 0.5
CN(C)c1cccc(/C=C2\CC3(OC(=O)c4ccccc4)CCCN2C3)c1 (centres undefined) | . | . | . | . | -5.0 | 8.9
COc1cccc(/C=C2\CC3(OC(=O)C4CCCCC4)CCCN2C3)c1 (centres undefined) | . | . | . | . | -7.3 | 6.3
COC(=O)[C@@]12CCCCC3=C1N(CCC3)C(=O)[C@H]2CC(=O)N1CCCC1 | . | . | . | . | 3.7 | 8.6
COc1ccc(CNc2ncc(-c3ccccc3)n2C)cc1 | 33.8 | . | -2.7 | -0.8 | 7.4 | 6.3
Cc1ccc(NS(=O)(=O)c2cc(-c3n[nH]c(=O)c4ccccc34)ccc2C)cc1 | 50.4* | . | 1.7 | -3.9 | -2.7 | 4.8
O=C(O)c1ccc(C#Cc2cccc(F)c2)cn1 | . | . | . | . | -2.8 | -0.1
Oc1c(Cl)cc(Cl)cc1/C=N/c1nc(-c2ccc(Cl)cc2)cs1 | 12.2 | . | 6.1 | -1.7 | . | .

Source: PubChem
